Experimental data as given in ChEMBL document CHEMBL4145521, “Regioselective synthesis of 3,4-diaryl-5-unsubstituted isoxazoles, analogues of natural cytostatic combretastatin A4” (Eur J Med Chem, 2018).

Legend:
Format in all cases: functional
[1] = test system: ACHN; test: Cytotoxicity against human ACHN cells assessed as cell growth at 0.01 uM incubated for 48 hrs by sulforhodamine B assay relative to control; conditions: read-out: Activity
[2] = test system: UO-31; test: Cytotoxicity against human UO31 cells incubated for 48 hrs by sulforhodamine B assay; conditions: UO-31, 48 h
[3] = test system: T47D; test: Cytotoxicity against human T47D cells incubated for 48 hrs by sulforhodamine B assay
[4] = test system: OVCAR-8; test: Cytotoxicity against human OVCAR8 cells assessed as cell growth at 1 uM incubated for 48 hrs by sulforhodamine B assay relative to control; conditions: OVCAR-8, 48 h, read-out: Activity
[5] = test system: SW-620; test: Cytotoxicity against human SW620 cells incubated for 48 hrs by sulforhodamine B assay; conditions: SW-620, 48 h
[6] = test system: OVCAR-4; test: Cytotoxicity against human OVCAR4 cells incubated for 48 hrs by sulforhodamine B assay; conditions: OVCAR-4, 48 h
[7] = test system: MOLT-4; test: Cytotoxicity against human MOLT4 cells assessed as cell growth at 0.1 uM incubated for 48 hrs by sulforhodamine B assay relative to control; conditions: MOLT-4, 48 h, read-out: Activity
[8] = test system: SK-MEL-2; test: Cytotoxicity against human SK-MEL-2 cells assessed as cell growth at 1 uM incubated for 48 hrs by sulforhodamine B assay relative to control; conditions: SK-MEL-2, 48 h, read-out: Activity
[9] = test system: MDA-MB-435; test: Cytotoxicity against human MDA-MB-435 cells assessed as cell growth at 0.1 uM incubated for 48 hrs by sulforhodamine B assay relative to control; conditions: MDA-MB-435, 48 h, read-out: Activity
[10] = test system: HCT-15; test: Cytotoxicity against human HCT15 cells assessed as cell growth at 0.1 uM incubated for 48 hrs by sulforhodamine B assay relative to control; conditions: HCT-15, 48 h, read-out: Activity
[11] = test system: 786-0; test: Cytotoxicity against human 786-0 cells assessed as cell growth at 10 uM incubated for 48 hrs by sulforhodamine B assay relative to control; conditions: 786-0, 48 h, read-out: Activity
[12] = test system: SN12C; test: Cytotoxicity against human SN12C cells assessed as cell growth at 0.01 uM incubated for 48 hrs by sulforhodamine B assay relative to control; conditions: read-out: Activity
[13] = test system: K562; test: Cytotoxicity against human K562 cells incubated for 48 hrs by sulforhodamine B assay; conditions: K562, 48 h
[14] = test system: HL-60(TB); test: Cytotoxicity against human HL-60(TB) cells assessed as cell growth at 0.1 uM incubated for 48 hrs by sulforhodamine B assay relative to control; conditions: HL-60, 48 h, read-out: Activity
[15] = test system: Paracentrotus lividus; test: Antimitotic activity against Paracentrotus lividus embryo assessed as cleavage arrest measured at 5.5 hrs post fertilization by light microscopy
Method in brief: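 Sea urchin eggs were fertilized with diluted sperm and cultured at room temperature in filtered seawater with paddle agitation (60 rpm), at up to 2000 embryos/mL. The effective threshold concentration causing cleavage alteration, death before hatching or full mitotic arrest was scored in duplicate.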

[16] = test system: OVCAR-8; test: Cytotoxicity against human OVCAR8 cells incubated for 48 hrs by sulforhodamine B assay; conditions: OVCAR-8, 48 h
[17] = test system: SK-OV-3; test: Cytotoxicity against human SKOV3 cells assessed as cell growth at 1 uM incubated for 48 hrs by sulforhodamine B assay relative to control; conditions: SK-OV-3, 48 h, read-out: Activity
[18] = test system: U-251; test: Cytotoxicity against human U251 cells assessed as cell growth at 1 uM incubated for 48 hrs by sulforhodamine B assay relative to control; conditions: U-251, 48 h, read-out: Activity
[19] = test system: Hs-578T; test: Cytotoxicity against human Hs 578T cells assessed as cell growth at 10 uM incubated for 48 hrs by sulforhodamine B assay relative to control; conditions: read-out: Activity
[20] = test system: LOX IMVI; test: Cytotoxicity against human LOXIMVI cells incubated for 48 hrs by sulforhodamine B assay
[21] = test system: Hs-578T; test: Cytotoxicity against human Hs 578T cells assessed as cell growth at 1 uM incubated for 48 hrs by sulforhodamine B assay relative to control; conditions: read-out: Activity
[22] = test system: OVCAR-8; test: Cytotoxicity against human OVCAR8 cells assessed as cell growth at 0.1 uM incubated for 48 hrs by sulforhodamine B assay relative to control; conditions: OVCAR-8, 48 h, read-out: Activity
[23] = test system: DU-145; test: Cytotoxicity against human DU145 cells assessed as cell growth at 0.01 uM incubated for 48 hrs by sulforhodamine B assay relative to control; conditions: DU-145, 48 h, read-out: Activity
[24] = test system: IGROV-1; test: Cytotoxicity against human IGROV1 cells assessed as cell growth at 1 uM incubated for 48 hrs by sulforhodamine B assay relative to control; conditions: IGROV-1, 48 h, read-out: Activity
[25] = test system: NCI-H460; test: Cytotoxicity against human NCI-H460 cells assessed as cell growth at 0.01 uM incubated for 48 hrs by sulforhodamine B assay relative to control; conditions: NCI-H460, 48 h, read-out: Activity
[26] = test system: K562; test: Cytotoxicity against human K562 cells assessed as cell growth at 1 uM incubated for 48 hrs by sulforhodamine B assay relative to control; conditions: K562, 48 h, read-out: Activity
[27] = test system: KM12; test: Cytotoxicity against human KM12 cells assessed as cell growth at 100 uM incubated for 48 hrs by sulforhodamine B assay relative to control; conditions: KM12, 48 h, read-out: Activity
[28] = test system: ACHN; test: Cytotoxicity against human ACHN cells assessed as cell growth at 1 uM incubated for 48 hrs by sulforhodamine B assay relative to control; conditions: read-out: Activity
[29] = test system: SK-MEL-28; test: Cytotoxicity against human SK-MEL-28 cells assessed as cell growth at 1 uM incubated for 48 hrs by sulforhodamine B assay relative to control; conditions: SK-MEL-28, 48 h, read-out: Activity
[30] = read-out: LC50 (the source's name)
[31] = read-out: pLC50 (the source's name) (converted)

COc1ccc(-c2nocc2-c2cc(OC)c(OC)c(OC)c2)cc1
growth at 0.01 µM [1]: 94% | GI50 ([2]; read-out: GI50): 0.545 µM | CC50 [2, 30]: > 100 µM | TGI ([2]; read-out: TGI): 28.7 µM | GI50 ([2]; read-out: pGI50 (converted)): 0.55 µM | CC50 [2, 31]: > 100 µM | TGI ([2]; read-out: pTGI (converted)): 28.8 µM | LC50 ([3]; read-out: LC50): > 100 µM | TGI ([3]; read-out: TGI): 86.3 µM | LC50 ([3]; read-out: pLC50 (converted)): > 100 µM | TGI ([3]; read-out: pTGI (converted)): 87.1 µM | growth at 1 µM [4]: 27% | GI50 ([5]; read-out: GI50): 0.0509 µM | CC50 [5, 30]: > 100 µM | TGI ([5]; read-out: TGI): > 100 µM | GI50 ([5]; read-out: pGI50 (converted)): 0.0513 µM | CC50 [5, 31]: > 100 µM | TGI ([5]; read-out: pTGI): > 100 µM | GI50 ([6]; read-out: GI50): 0.926 µM | LC50 ([6]; read-out: LC50): > 100 µM | TGI ([6]; read-out: TGI): > 100 µM | GI50 ([6]; read-out: pGI50 (converted)): 0.933 µM | LC50 ([6]; read-out: pLC50 (converted)): > 100 µM | TGI ([6]; read-out: pTGI): > 100 µM | growth at 0.1 µM [7]: 85% | growth at 1 µM [8]: 28% | growth at 0.1 µM [9]: 3% | growth at 0.1 µM [10]: 29% | growth at 10 µM [11]: 24% | growth at 0.01 µM [12]: 107% | GI50 ([13]; read-out: GI50): 0.0471 µM | LC50 (50% lethal concentration) ([13]; read-out: LC50): > 100 µM | TGI ([13]; read-out: TGI): > 100 µM | GI50 ([13]; read-out: pGI50 (converted)): 0.0468 µM | LC50 (50% lethal concentration) ([13]; read-out: pLC50 (converted)): > 100 µM | TGI ([13]; read-out: pTGI): > 100 µM | growth at 0.1 µM [14]: 25% | EC [15]: 0.1 µM | GI50 ([16]; read-out: GI50): 0.327 µM | CC50 [16, 30]: > 100 µM | TGI ([16]; read-out: TGI): > 100 µM | GI50 ([16]; read-out: pGI50 (converted)): 0.324 µM | CC50 [16, 31]: > 100 µM | TGI ([16]; read-out: pTGI): > 100 µM | growth at 1 µM [17]: 38% | growth at 1 µM [18]: 22% | growth at 10 µM [19]: 28% | GI50 ([20]; read-out: GI50): 0.254 µM | LC50 (concentration killing 50% of cells) ([20]; read-out: LC50): > 100 µM | TGI ([20]; read-out: TGI): 55.5 µM | GI50 ([20]; read-out: pGI50 (converted)): 0.257 µM | LC50 (concentration killing 50% of cells) ([20]; read-out: pLC50 (converted)): > 100 µM | TGI ([20]; read-out: pTGI (converted)): 55 µM | growth at 1 µM [21]: 31% | growth at 0.1 µM [22]: 74% | growth at 0.01 µM [23]: 99% | growth at 1 µM [24]: 47% | growth at 0.01 µM [25]: 105% | growth at 1 µM [26]: 14% | growth at 100 µM [27]: -45% | growth at 1 µM [28]: 52% | growth at 1 µM [29]: 58%
